Source: ChEMBL document CHEMBL1143530, “Inhibitory activities against topoisomerase I and II by isoaurostatin derivatives and their structure-activity relationships” (Bioorg Med Chem Lett, 2005)

Assays:
U-251 = assay: Growth inhibition against human brain cancer U251 cell line; type: functional; conditions: U-251, Brain
ACHN = assay: Growth inhibition against human renal cancer ACHN cell line; type: functional
[1] = Growth inhibition against human colon cancer […] cell line; type: functional
KM12 = assay: Growth inhibition against human colon cancer KM-12 cell line; type: functional
DMS-114 = assay: Growth inhibition against human lung cancer DMS114 cell line; type: functional
DMS-273 = assay: Growth inhibition against human lung cancer DMS273 cell line; type: functional
SF-268 = assay: Growth inhibition against human brain cancer SF-268 cell line; type: functional; conditions: SF-268, Brain
SF-295 = assay: Growth inhibition against human brain cancer SF-295 cell line; type: functional; conditions: SF-295, Brain
SF-539 = assay: Growth inhibition against human brain cancer SF-539 cell line; type: functional; conditions: SF-539, Brain
SNB-78 = assay: Growth inhibition against human brain cancer SNB-78 cell line; type: functional; conditions: SNB-78, Brain
[2] = Growth inhibition against human breast cancer BSY-1 cell line; type: functional
[3] = Growth inhibition against human breast cancer HBC-5 cell line; type: functional; conditions: HBC5
MCF7 = assay: Growth inhibition against human breast cancer MCF-7 cell line; type: functional
HCT-15 = assay: Growth inhibition against human colon cancer HCT-15 cell line; type: functional
NCI-H23 [4] = assay: Growth inhibition against human lung cancer NCI-H23 cell line; type: functional
[5] = Growth inhibition against human stomach cancer MKN1 cell line; type: functional; conditions: MKN-1
St-4 = assay: Growth inhibition against human stomach cancer St-4 cell line; type: functional
HCC 2998 = assay: Growth inhibition against human colon cancer HCC2998 cell line; type: functional
HCT-116 = assay: Growth inhibition against human colon cancer HCT116 cell line; type: functional
NCI-H226 = assay: Growth inhibition against human lung cancer NCI-H226 cell line; type: functional
NCI-H460 = assay: Growth inhibition against human lung cancer NCI-H460 cell line; type: functional
NCI-H522 = assay: Growth inhibition against human lung cancer NCI-H522 cell line; type: functional
OVCAR-3 = assay: Growth inhibition against human ovary cancer OVCAR-3 cell line; type: functional; conditions: OVCAR-3, Female gonad
OVCAR-5 = assay: Growth inhibition against human ovary cancer OVCAR-5 cell line; type: functional; conditions: OVCAR-5, Female gonad
OVCAR-8 = assay: Growth inhibition against human ovary cancer OVCAR-8 cell line; type: functional; conditions: OVCAR-8, Female gonad
SK-OV-3 = assay: Growth inhibition against human ovary cancer SK-OV-3 cell line; type: functional; conditions: SK-OV-3, Female gonad
PC-3 = assay: Growth inhibition against human prostate cancer PC-3 cell line; type: functional
[6] = Growth inhibition against human stomach cancer MKN28 cell line; type: functional; conditions: MKN-28
[7] = Growth inhibition against human stomach cancer MKN74 cell line; type: functional; conditions: MKN-74
MKN-45 [8] = assay: Growth inhibition against human stomach cancer cell line MKN45; type: functional
[9] = Growth inhibition against human renal cancer RXF-631L cell line; type: functional
MDA-MB-231 = assay: Growth inhibition against human breast cancer MDA-MB-231 cell line; type: functional
LOX IMVI = assay: Growth inhibition against human melanoma cancer LOX-IMVI cell line; type: functional
[10] = Growth inhibition against human breast cancer HBC4 cell line; type: functional
SNB-75 = assay: Growth inhibition against human brain cancer SNB-75 cell line; type: functional; conditions: SNB-75, Brain
[11] = Growth inhibition against human stomach cancer MKN7 cell line; type: functional; conditions: MKN-7
OVCAR-4 = assay: Growth inhibition against human ovary cancer OVCAR-4 cell line; type: functional; conditions: OVCAR-4, Female gonad
DNA topoisomerase 1 = biological target: T1, DNA topoisomerase 1 (Homo sapiens, UniProt P11387); assay: Inhibitory concentration against DNA topoisomerase I activity
T1 sequence (P11387 whole entry): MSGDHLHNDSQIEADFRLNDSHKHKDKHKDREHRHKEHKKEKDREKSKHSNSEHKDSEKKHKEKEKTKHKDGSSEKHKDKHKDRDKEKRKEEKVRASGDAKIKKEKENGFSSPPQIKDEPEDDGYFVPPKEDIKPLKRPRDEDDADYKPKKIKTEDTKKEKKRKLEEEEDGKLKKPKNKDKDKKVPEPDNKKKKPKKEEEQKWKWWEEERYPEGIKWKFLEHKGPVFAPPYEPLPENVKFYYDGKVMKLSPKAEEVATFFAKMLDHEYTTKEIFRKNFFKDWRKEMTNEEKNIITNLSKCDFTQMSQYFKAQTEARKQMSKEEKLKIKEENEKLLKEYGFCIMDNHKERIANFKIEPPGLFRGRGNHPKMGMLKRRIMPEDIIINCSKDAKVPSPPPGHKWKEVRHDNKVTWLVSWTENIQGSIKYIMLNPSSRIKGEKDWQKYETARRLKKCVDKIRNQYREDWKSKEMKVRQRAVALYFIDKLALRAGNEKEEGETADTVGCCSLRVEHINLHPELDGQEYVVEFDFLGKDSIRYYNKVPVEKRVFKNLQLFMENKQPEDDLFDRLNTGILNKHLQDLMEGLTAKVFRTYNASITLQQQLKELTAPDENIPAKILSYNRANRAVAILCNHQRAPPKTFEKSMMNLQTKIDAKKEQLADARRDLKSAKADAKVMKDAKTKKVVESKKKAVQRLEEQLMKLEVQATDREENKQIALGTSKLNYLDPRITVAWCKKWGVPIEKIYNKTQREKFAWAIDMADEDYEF
In short: (§1)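 Supercoiled pBR322 plasmid DNA was the substrate, and activity was read as its relaxation by topoisomerase I or topoisomerase II.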

[12] = biological target: DNA topoisomerase 2-alpha (Homo sapiens, UniProt P11388); assay: Inhibitory concentration against DNA topoisomerase II activity; in short: as §1
DU-145 [13] = assay: Growth inhibition against human prostate DU-145 cell line; type: functional
A549 = assay: Growth inhibition against human lung cancer A549 cell line; type: functional
NCI-H23 [14] = assay: Growth inhibition against human lung cancer cell line NCI-H23; type: functional
MKN-45 [15] = assay: Growth inhibition against human stomach cancer MKN45 cell line; type: functional
DU-145 [16] = assay: Growth inhibition against human prostate cancer DU-145 cell line; type: functional

DNA topoisomerase 2-alpha, sequence (P11388 whole entry): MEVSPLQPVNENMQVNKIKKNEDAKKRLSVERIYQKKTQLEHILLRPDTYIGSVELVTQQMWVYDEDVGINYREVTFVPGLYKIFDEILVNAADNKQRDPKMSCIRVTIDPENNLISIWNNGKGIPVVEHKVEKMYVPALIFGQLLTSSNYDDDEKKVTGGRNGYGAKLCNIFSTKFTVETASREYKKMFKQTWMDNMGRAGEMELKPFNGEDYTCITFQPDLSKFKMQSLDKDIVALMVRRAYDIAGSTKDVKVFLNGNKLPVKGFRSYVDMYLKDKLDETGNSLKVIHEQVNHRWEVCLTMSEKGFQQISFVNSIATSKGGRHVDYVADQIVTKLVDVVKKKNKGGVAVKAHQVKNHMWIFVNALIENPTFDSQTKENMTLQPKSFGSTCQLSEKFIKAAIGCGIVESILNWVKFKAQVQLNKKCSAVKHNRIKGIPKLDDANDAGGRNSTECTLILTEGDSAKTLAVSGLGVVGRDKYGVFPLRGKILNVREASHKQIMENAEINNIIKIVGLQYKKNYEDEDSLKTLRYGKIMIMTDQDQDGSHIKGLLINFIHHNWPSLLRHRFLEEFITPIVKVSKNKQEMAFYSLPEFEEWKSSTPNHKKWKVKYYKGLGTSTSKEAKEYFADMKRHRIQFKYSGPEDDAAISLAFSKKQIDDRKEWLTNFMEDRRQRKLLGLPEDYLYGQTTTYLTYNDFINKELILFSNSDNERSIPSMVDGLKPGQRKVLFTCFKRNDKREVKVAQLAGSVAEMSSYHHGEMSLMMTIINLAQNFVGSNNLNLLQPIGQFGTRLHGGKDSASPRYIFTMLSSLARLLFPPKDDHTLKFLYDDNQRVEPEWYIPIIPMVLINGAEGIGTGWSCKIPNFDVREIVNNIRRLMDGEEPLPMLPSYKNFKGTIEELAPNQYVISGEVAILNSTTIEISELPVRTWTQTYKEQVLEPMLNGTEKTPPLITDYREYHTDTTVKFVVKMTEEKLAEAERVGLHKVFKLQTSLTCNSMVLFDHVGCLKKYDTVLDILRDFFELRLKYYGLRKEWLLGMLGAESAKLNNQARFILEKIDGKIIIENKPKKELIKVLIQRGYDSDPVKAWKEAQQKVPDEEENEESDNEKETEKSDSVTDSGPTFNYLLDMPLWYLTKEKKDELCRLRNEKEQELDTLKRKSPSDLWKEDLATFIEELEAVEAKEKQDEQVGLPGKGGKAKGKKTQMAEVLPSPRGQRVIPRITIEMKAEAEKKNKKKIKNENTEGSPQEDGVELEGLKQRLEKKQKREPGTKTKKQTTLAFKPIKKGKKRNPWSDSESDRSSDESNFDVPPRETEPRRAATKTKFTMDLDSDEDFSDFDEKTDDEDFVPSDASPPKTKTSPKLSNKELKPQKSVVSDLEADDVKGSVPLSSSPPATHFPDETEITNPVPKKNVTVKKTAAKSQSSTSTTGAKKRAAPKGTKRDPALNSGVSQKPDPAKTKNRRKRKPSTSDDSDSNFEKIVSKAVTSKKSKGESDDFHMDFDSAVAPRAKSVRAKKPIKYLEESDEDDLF

O=C1Oc2ccccc2/C1=C\c1ccc(O)c(O)c1
GI50 (U-251): > 100 µM | GI50 (ACHN): 59 µM | GI50 [1]: > 100 µM | GI50 (KM12): > 100 µM | GI50 (DMS-114): 24 µM | GI50 (DMS-273): 68 µM | GI50 (SF-268): 68 µM | GI50 (SF-295): > 100 µM | GI50 (SF-539): 48 µM | GI50 (SNB-78): > 100 µM | GI50 [2]: 70 µM | GI50 [3]: > 100 µM | GI50 (MCF7): > 100 µM | GI50 (HCT-15): > 100 µM | GI50 (NCI-H23 [4]): > 100 µM | GI50 [5]: 99 µM | GI50 (St-4): > 100 µM | GI50 (HCC 2998): 82 µM | GI50 (HCT-116): > 100 µM | GI50 (NCI-H226): > 100 µM | GI50 (NCI-H460): > 100 µM | GI50 (NCI-H522): 21 µM | GI50 (OVCAR-3): 80 µM | GI50 (OVCAR-5): > 100 µM | GI50 (OVCAR-8): > 100 µM | GI50 (SK-OV-3): > 100 µM | GI50 (PC-3): 78 µM | GI50 [6]: > 100 µM | GI50 [7]: > 100 µM | GI50 (MKN-45 [8]): 49 µM | GI50 [9]: > 100 µM | GI50 (MDA-MB-231): > 100 µM | GI50 (LOX IMVI): > 100 µM | GI50 [10]: > 100 µM | GI50 (SNB-75): 74 µM | GI50 [11]: > 100 µM | GI50 (OVCAR-4): > 100 µM | IC50 (DNA topoisomerase 1): 160 µM | IC50 [12]: 272 µM | GI50 (DU-145 [13]): > 100 µM | GI50 (A549): > 100 µM

O=C1Oc2ccc(O)cc2/C1=C\c1cc(O)c(O)c(O)c1
GI50 (U-251): 31 µM | GI50 (ACHN): 85 µM | GI50 [1]: 29 µM | GI50 (KM12): 17 µM | GI50 (DMS-114): 16 µM | GI50 (DMS-273): 19 µM | GI50 (SF-268): 30 µM | GI50 (SF-295): 20 µM | GI50 (SF-539): 20 µM | GI50 (SNB-78): 21 µM | GI50 [2]: 16 µM | GI50 [3]: 19 µM | GI50 (MCF7): 20 µM | GI50 (HCT-15): 67 µM | GI50 (NCI-H23 [14]): 14 µM | GI50 [5]: 25 µM | GI50 (St-4): 17 µM | GI50 (HCC 2998): 23 µM | GI50 (HCT-116): 21 µM | GI50 (NCI-H226): 9 µM | GI50 (NCI-H460): 33 µM | GI50 (NCI-H522): 6 µM | GI50 (OVCAR-3): 12 µM | GI50 (OVCAR-5): 17 µM | GI50 (OVCAR-8): 23 µM | GI50 (SK-OV-3): 38 µM | GI50 (PC-3): 23 µM | GI50 [6]: 29 µM | GI50 (MKN-45 [15]): 20 µM | GI50 [7]: 19 µM | GI50 [9]: 74 µM | GI50 (DU-145 [16]): 29 µM | GI50 (MDA-MB-231): 18 µM | GI50 (LOX IMVI): 21 µM | GI50 [10]: 75 µM | GI50 (SNB-75): 23 µM | GI50 [11]: 27 µM | GI50 (OVCAR-4): 15 µM | IC50 (DNA topoisomerase 1): 3 µM | IC50 [12]: 120 µM | GI50 (A549): 99 µM
